Test results published in article PMC12657421 (International Journal of Pharmaceutics: X, 2025).

Key:
[1] = Equilibrium solubility, shake-flask method; type: physicochemical; conditions: pH 1.2, pH 4.5, pH 6.8, 37 °C
Procedure, shortened: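 Shake-flask method: excess solid stirred in 5 mL of water or pH 1.2, 4.5 or 6.8 buffer at 37 °C for 72 h. Samples were centrifuged, and the supernatant was assayed directly by HPLC using a modified Chinese Pharmacopoeia method.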

[2] = In vitro powder dissolution in pH 6.8 and pH 7.0 media; type: physicochemical
Procedure, shortened: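 60 mg emodin, or an equivalent amount of cocrystal, added to 900 mL of pH 6.8 or pH 7.0 medium at 37 °C with propeller at 100 rpm. Autosampled 1 mL at 10–720 min (nine points), centrifuged 13,400 rpm for 10 min, supernatant by HPLC. Run in triplicate.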

[3] = type: in vivo, Sprague Dawley rats
Procedure, shortened: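 Male SD rats (250 ± 20 g), acclimated one week, n = 6 per group, oral single dose. Plasma separated at 4 °C, stored −80 °C, acetonitrile-precipitated with chrysophanol internal standard and diluted with water. Emodin quantified by HPLC-MS/MS, C18 column at 40 °C, triple quadrupole.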

[4] = ref NIST (National Institute of Standards and Technology, n.d); cited from earlier work
[5] = male, Sprague Dawley, rat, plasma, po, 100 mg/kg

Structure (SMILES)	Solubility in purified water and three other media [1]	Apparent dissolution (detectability) [2]	AUC(0-inf) [3, 5] [ng·h/mL]	AUC(0-t) [3, 5] [ng·h/mL]	Cmax [3, 5] [ng/mL]	MRT inf [3, 5] [h]	MRT last [3, 5] [h]	Tmax [3, 5] [h]	half-life [3, 5] [h]	CLz ([3]; rats, oral, EMO 100 mg/kg or equimolar cocrystal, plasma EMO, n = 6) [mL/h/kg]	Sublimation enthalpy [4] [kcal/mol]
Cc1cc(O)c2c(c1)C(=O)c1cc(O)cc(O)c1C2=O [EMO, Emodin]	negligible solubility	undetectability	33400	2370 ± 947	274 ± 160	5.9 ± 5.41	10.3 ± 1.94	11 ± 1.67	4.13 ± 1.97	4 ± 3	
Cc1nc(C)c(C)nc1C [TMP, Tetramethylpyrazine]											22.6
